Assay outcomes from PubChem BioAssay.
TNAP act hiacc: increases human TNAP activity under high phosphate acceptor concentration; 200,000 tested, under 10 active; purified TNAP, CDP-star luminescence, 1 M DEA, 30 min; active compounds read high; 0 = EDTA background, 1 = DMSO-only activity; activation factor at 20 µM; P05186;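 active = activation factor at least 2 at 20 µM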
Target sequence (P05186 whole entry, looked up): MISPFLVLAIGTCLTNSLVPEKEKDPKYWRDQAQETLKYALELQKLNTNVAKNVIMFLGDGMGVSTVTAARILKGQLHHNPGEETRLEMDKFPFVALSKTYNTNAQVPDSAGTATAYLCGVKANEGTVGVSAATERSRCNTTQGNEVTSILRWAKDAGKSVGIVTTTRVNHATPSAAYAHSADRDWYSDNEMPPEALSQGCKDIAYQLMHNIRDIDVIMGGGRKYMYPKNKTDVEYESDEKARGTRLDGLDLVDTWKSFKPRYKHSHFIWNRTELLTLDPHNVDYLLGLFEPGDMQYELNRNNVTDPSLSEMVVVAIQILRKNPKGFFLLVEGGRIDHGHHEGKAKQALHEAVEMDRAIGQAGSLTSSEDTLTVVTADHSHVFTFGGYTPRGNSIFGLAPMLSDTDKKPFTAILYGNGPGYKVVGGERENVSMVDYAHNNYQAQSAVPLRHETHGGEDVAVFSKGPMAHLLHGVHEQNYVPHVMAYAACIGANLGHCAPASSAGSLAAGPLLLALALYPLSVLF
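Measured by: Luminescent substrate turnover signal | Test system: Human TNAP | Input: TNAP 1/800 final | Dosing: 20 µM single point | Schedule: 30 min, room temperature | Controls: EDTA wells as negative control, DMSO wells as positive control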
TNAP inh hiacc: blocks human TNAP under high phosphate acceptor concentration; purified TNAP, CDP-star luminescence, 1 M DEA; inhibition, % at 20 µM; 200,000 tested, 0.03% active; AID 1135;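 active = over 50% inhibition of tissue-nonspecific alkaline phosphatase at 20 µM in the single-dose screen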;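 note: plate controls were DMSO wells for no effect and EDTA-quenched wells as full inhibition for full effect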
Lmaj promast: Leishmania major promastigote growth inhibition; inhibition, % at 10 µM; Leishmania major promastigotes, resazurin fluorescence viability; AID 1063; 200,000 tested, 9% active; in the data active = inhibition above about 50%;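 note: promastigotes grown with compound for 44 hours at 28 °C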
HCT116 bCat-KO: beta-catenin-lacking colon tumor cell growth suppression | HCT116 beta-catenin knockout viability, CellTiter-Glo, 60 h; active compounds read low | viability, % at 10 µM | 140,000 tested, 1.5% active;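 active = viability at or under a set limit, the compound median less 4 SD, cut at about 6% in these data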;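 note: 0% = Hyamine 1622 control at 20 µM and 100% = untreated cell control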
TNAP inh no acc: TNAP (human) inhibition, acceptor-free conditions; inhibition, % at 20 µM; AID 1012; 200,000 tested, 0.26% active; purified TNAP, CDP-star luminescence, 30 min; P05186;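 active = tissue-nonspecific alkaline phosphatase inhibition above about 50% at 20 µM in the single-dose screen, limit read from the data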;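 note: 0% = DMSO negative control and 100% = EDTA positive control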
PTEN del growth: growth suppressors of cells with PTEN tumor suppressor deletion. viability, % at 10 µM. 140,000 tested, 1.2% active. AID 827. HCT116 PTEN-null viability, CellTiter-Glo, 60 h; active compounds read low;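 active = viability at or below a set limit, 4 SD under the median of all tested compounds, cut at about 3.7% in these data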;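 note: PTEN knockout HCT116 line with beta catenin targeted HCT116 as companion control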
The depositor's hits bear a star; nt = no result shown. This is a sample that favours compounds with a hit; in the whole collection about 9.6% have one here.

SMILES | TNAP act hiacc | TNAP inh hiacc | Lmaj promast | HCT116 bCat-KO | TNAP inh no acc | PTEN del growth
C=CCN(c1ccccc1)S(=O)(=O)c1ccc(Cl)c(C(=O)OCC(=O)c2[nH]c(C)c(C(C)=O)c2C)c1 | 1 | -5 | 76* | 96 | -6 | 99
CCOC(=O)C1CCCN(C(=O)Cn2sc3nc(C)cc(C)c3c2=O)C1 (centres undefined) | 1 | -3 | -4 | 14 | -18 | 1.7*
CC(C)Cn1c(N)c(C(=O)COC(=O)c2cc(C(F)(F)F)nc3ccccc23)c(=O)n(C)c1=O | 1 | 1 | 17 | 69 | -4 | 51
COCCNc1nnnc2c1sc1nc(N3CCOCC3)c3c(c12)CCCC3 | 1 | -3 | 62* | nt | -6 | nt
O=C(OCC(=O)N1CCN(S(=O)(=O)c2ccccc2)CC1)c1ccc([N+](=O)[O-])o1 | 1.1 | -6 | 95* | nt | -8 | nt
CCNC(=O)COc1cc(C)c(Cl)c(C)c1 | 1 | -2 | -2 | 106 | -8 | 101
Oc1ccc(-c2csc(-c3ccccc3)n2)cc1O | 0.9 | 13 | 59* | 83 | 42 | 84
Oc1ccc(N=Nc2n[nH]c(-c3ccccc3)n2)cc1 | 0.7 | 31 | 12 | 90 | 74* | 99
CCN(CC)CCNC(=O)c1ccc(-n2c(C)cc3c2CCCC3=O)cc1 | 1 | -3 | 32 | nt | -10 | nt
CCN(CC)S(=O)(=O)c1cccc(C(=O)NC(Cc2c[nH]c3ccccc23)c2nnc3n2CCC3)c1 (centres undefined) | 1 | -3 | 63* | 79 | -8 | 94
S=C(Nc1ccc(Cl)cc1)NC1CC2CCCC(C1)N2C1CCCC1 (centres undefined) | 1 | -4 | 77* | 75 | -22 | 78
CCN(CC)C(=O)Nc1ccc(Br)cc1 | 1 | -3 | -9 | nt | -13 | nt
Cc1cccc(Sc2c([N+](=O)[O-])ncn2C)c1 | 1 | -4 | 93* | 72 | -7 | 68
C=CCn1c(SCC(=O)c2ccc(NS(=O)(=O)c3ccccc3)cc2)nnc1-c1cccs1 | 1 | -1 | -10 | 94 | -9 | 95
O=c1c2ccccc2oc2nc(-c3cccs3)n(CCc3ccccc3)c(=O)c12 | 1.1 | -8 | -1 | 90 | -5 | 92
Cc1cc(C)c2nc(C(F)(F)F)c(C#N)c(N)c2c1 | 1 | -3 | 0 | 84 | -12 | 101
Cc1ccc(-c2cc(C(=O)N3N=C(C(F)F)CC3(O)C(F)F)c3ccccc3n2)cc1C (centres undefined) | 1 | 3 | 61* | 37 | -10 | 20
O=C(O)CCn1c(-c2ccccc2)cc2ccccc21 | 1.1 | -6 | 1 | nt | -5 | nt
Cc1oc(-c2cccs2)nc1CN1CCN(C(C)C)C(CCO)C1 (centres undefined) | 1 | -3 | 0 | nt | -7 | nt
c1ccc(-c2oc3ncnc(NCCCn4ccnc4)c3c2-c2ccccc2)cc1 | 1 | -1 | 100* | 25 | -10 | 18
CCCC(=O)N1CCN(Cc2ccc3c(c2)OCO3)CC1 | 1 | 0 | -9 | 99 | -7 | 95
Cc1ccc(S(=O)(=O)c2c(C(=O)c3ccccc3)cnc3cc4c(cc23)OCCO4)cc1 | 1 | -4 | 48 | 40 | 2 | 31
Cc1oc(-c2ccc(Cl)cc2)nc1CN1CCC(C(=O)N2CCN(Cc3ccccc3)CC2)CC1 | 1.1 | -7 | 10 | 2.0* | -6 | 7
Cc1onc(-c2ccccc2Cl)c1C(=O)N(Cc1nc(-c2ccccc2)no1)C1CCCCC1 | 1.1 | -6 | 54* | 63 | -4 | 77
O=C(NNC(=O)c1cc(O)c(O)c(O)c1)NC1CCCCC1 | 1 | 5 | 92* | 70 | 18 | 73
SMILES | TNAP act hiacc | TNAP inh hiacc | Lmaj promast | HCT116 bCat-KO | TNAP inh no acc | PTEN del growth
CCN(CC)CCOc1cccc(C(C)C)c1 | 1 | -5 | 83* | 102 | -5 | 102
Cc1onc(-c2c(F)cccc2Cl)c1C(=O)Nc1nc2c(s1)CCCC2 | 1 | -2 | 58* | 70 | -5 | 70
Cc1ccc(NC(=O)C(=O)NCc2ccc(/C=C(/C#N)C(=O)NCc3cccnc3)o2)cc1C | 1 | 3 | -1 | 73 | -2 | 81
CCOCCCNC(=O)/C(C#N)=C/c1ccc([N+](=O)[O-])o1 | 1 | -3 | 101* | nt | 2 | nt
CCN(c1cccc(C(F)(F)F)c1)S(=O)(=O)c1ccc2c(c1)CCN2C(C)=O | 0.9 | 11 | 60* | 74 | -7 | 68
CC1CCN(CCOc2cc(Cl)ccc2Cl)CC1 | 1 | 0 | 85* | 74 | -8 | 77
c1ccc(-n2ncc3c(NCCCN4CCOCC4)ncnc32)cc1 | 1 | 3 | -4 | 93 | -2 | 88
CC1CCCC(NC(=O)C2CCN(S(=O)(=O)N3CCCCC3)CC2)C1C (centres undefined) | 1 | -3 | -4 | nt | -11 | nt
COc1ccc(C2C(Oc3ccccc3)C(=O)N2c2cc(C)ccc2C)cc1OC (centres undefined) | 1 | -1 | 3 | 64 | -6 | 64
CCS(=O)(=O)N1CCN(c2ccc(C(=O)NC3C4CC5CC(C4)CC3C5)cc2[N+](=O)[O-])CC1 (centres undefined) | 0.9 | 7 | 52* | 80 | -2 | 83
CCc1ccc(NC(=S)N(Cc2cccnc2)Cc2ccco2)cc1 | 1.1 | -6 | 100* | nt | -9 | nt
N#Cc1cc([N+](=O)[O-])ccc1Oc1cccc(/C=N/NC(=O)c2cccc(Cl)c2)c1 | 1 | 1 | 18 | 50 | 0 | 47
CN(C)c1ccc(/C=C/C=C2/SC(=S)N(c3ccccc3)C2=O)cc1 | 0.5 | 54* | 18 | 66 | 55* | 70
Cn1c(=O)[nH]c(=O)c2c1nc(CN1CCN(c3cccc(Cl)c3)CC1)n2CCc1ccccc1 | 1 | -1 | 16 | 79 | -6 | 74
CN1CCCN(Cc2ccc(Cl)cc2Cl)CC1 | 1.1 | -8 | 98* | 61 | -4 | 67
COc1cc(C(=O)NCC(=O)OC(C)C(=O)Nc2ncc(Cl)cc2Cl)cc(OC)c1OC (centres undefined) | 1 | -2 | -6 | nt | -6 | nt
CC(C)CCNC(=S)Nc1ccccc1F | 1 | 1 | 52* | 88 | 20 | 96
Cc1ccc(/C=C/C(=O)O)cc1S(=O)(=O)NC1CCS(=O)(=O)C1 (centres undefined) | 1 | -2 | -8 | nt | -5 | nt
C/C(=N\NC(=S)Nc1c(C)cccc1C)c1ccc(OC(F)F)cc1 | 1 | -2 | -5 | 93 | -7 | 83
O=C(c1cccnc1)N(Cc1ccccc1)c1ccccc1 | 1 | 0 | 2 | 102 | -8 | 102
CCN(CC)C(=O)c1ccc(-c2ccccc2)cc1 | 1 | -3 | -10 | 90 | -6 | 91
CCN(CC(=O)Nc1cccc(C(C)=O)c1)S(=O)(=O)c1ccccc1 | 1 | -4 | -4 | nt | 3 | nt
Cc1nc(C(C)NC(=O)CCc2nnc(CCCc3ccccc3)o2)c(C)s1 (centres undefined) | 1 | -4 | -5 | nt | -10 | nt
CC1=NN(C(N)=S)C(=O)C1N=Nc1ccc(C)cc1C (centres undefined) | 0.9 | 12 | 60* | 90 | -11 | 95
Cc1nsc2c1ccc1ccccc12 | 1.1 | -7 | 10 | nt | -11 | nt
CC1CCC(C(C)C)C(OC(=O)CSc2nccc(=O)[nH]2)C1 (centres undefined) | 1 | -4 | -5 | 107 | -8 | 91
Cc1ccc(C(=O)NNC(=O)c2cccc(S(=O)(=O)N3CCN(c4ccccc4)CC3)c2)cc1 | 1 | -4 | -12 | 97 | -83 | 101
CCOC(=O)c1c(N)sc(C(=O)Nc2ccccc2)c1C | 1 | -3 | 58* | nt | -10 | nt
